# Measured values published in ChEMBL document CHEMBL1124965, “Synthesis and dopamine agonist properties of (+-)-trans-3,4,4a,10b-tetrahydro-4-propyl-2H,5H-[1]benzopyrano [4,3-b]-1,4-oxazin-9-ol and its enantiomers” (J Med Chem, 1990).
# How the values were obtained:
# [1] = test system: Rattus norvegicus; assay: Inhibition of locomotor activity (LMA) in rats generated from four doses of 5-12 animals per dose (dose administered subcutaneously); conditions: sc
# [2] = test system: Rattus norvegicus; assay: Inhibition of dopamine neuronal firing activity in the rat substantia nigra DA neutrons (2.2 mg/kg administered intraperitoneally); format: functional
# In short: (§1)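 Chloral hydrate-anesthetized rats; zona compacta DA cells recorded, identified by waveform and firing pattern, site confirmed histologically. Drug given ip via indwelling catheter. Baseline is the mean of the 2 min before injection; effect is the mean over the 1-min period of maximal inhibition; percent decrease, N = 3–4 cells.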
# [3] = test system: Rattus norvegicus; assay: Inhibition of gamma-butyrolactone-stimulated DOPA synthesis in the corpus striatum of rats (30 mg/kg administered intraperitoneally); format: functional
# In short: (§2)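 Male Long-Evans rats dosed 30 min before GBL (750 mg/kg ip) plus decarboxylase inhibitor NSD 1015 (100 mg/kg ip); killed 30 min later. Striatal DOPA measured by HPLC with electrochemical detection. Expressed as percentage reversal versus GBL/NSD 1015-treated animals; N = 4–5.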
# [4] = test system: Rattus norvegicus; assay: Reversal of reserpine-induced depression in rat (dose administered subcutaneously) Values generated from three doses;5-10 rats were used per dose.; format: functional; conditions: sc
# In short: (§3)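 Rats pretreated with reserpine 5 mg/kg 24 h before testing; drug given sc and reversal of spontaneous locomotor inhibition measured; ED50 derived from three doses with 5–10 rats per dose.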
# [5] = test system: Mus musculus; assay: Inhibition of locomotor activity (LMA) in mice by the compound administered intraperitoneally.; format: functional
# In short: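 Spontaneous exploratory locomotor activity in mice after ip dosing; ED50 derived from four doses with at least three animals per dose.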
# [6] = test system: Rattus norvegicus; assay: Inhibition of gamma-butyrolactone-stimulated DOPA synthesis in the corpus striatum of rats (dose administered subcutaneously); format: functional; conditions: sc
# In short: as §2
# [7] = species on record: Rattus norvegicus; assay: Inhibition of gamma-butyrolactone-stimulated DOPA synthesis in the corpus striatum of rats; format: functional
# In short: as §2
# [8] = target: T1, D(2) dopamine receptor (Rattus norvegicus, UniProt P61169); assay: Concentration inhibiting specific binding of [3H]haloperidol to Dopamine receptor D2 from rat striatal brain.
# T1 sequence (P61169 whole entry): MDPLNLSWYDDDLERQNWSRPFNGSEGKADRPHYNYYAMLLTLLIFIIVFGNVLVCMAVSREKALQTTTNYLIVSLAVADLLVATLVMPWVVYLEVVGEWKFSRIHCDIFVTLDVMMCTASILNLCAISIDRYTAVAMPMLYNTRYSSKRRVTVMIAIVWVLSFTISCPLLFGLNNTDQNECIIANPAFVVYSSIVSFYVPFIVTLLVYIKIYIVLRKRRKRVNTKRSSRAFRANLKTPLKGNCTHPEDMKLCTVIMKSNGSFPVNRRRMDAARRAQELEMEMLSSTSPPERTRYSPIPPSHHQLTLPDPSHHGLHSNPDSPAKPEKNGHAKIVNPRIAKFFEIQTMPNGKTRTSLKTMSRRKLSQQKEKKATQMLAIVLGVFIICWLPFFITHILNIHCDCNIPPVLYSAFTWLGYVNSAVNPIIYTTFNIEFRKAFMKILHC
# [9] = target: T1, D(2) dopamine receptor; assay: Affinity for [3H]N-propylnorapomorphine (NPA) Dopamine receptor D2
# [10] = test system: Rattus norvegicus; assay: Inhibition of locomotor activity (LMA) in rats generated from four doses of 5-12 animals per dose (dose administered po)
# [11] = test system: Rattus norvegicus; assay: Reversal of reserpine-induced depression in rat (dose administered subcutaneously); format: functional; conditions: sc
# In short: as §3
# [12] = test system: Rattus norvegicus; assay: Inhibition of gamma-butyrolactone-stimulated DOPA synthesis in the corpus striatum of rats (2 mg/kg administered intraperitoneally); format: functional
# In short: as §2
# [13] = test system: Rattus norvegicus; assay: Reversal of reserpine-induced depression in rat (dose administered subcutaneously) Values generated from three doses; 5-10 rats were used per dose.; conditions: sc
# [14] = test system: Rattus norvegicus; assay: Inhibition of dopamine neuronal firing activity in the rat substantia nigra DA neutrons (0.25 mg/kg administered intraperitoneally); format: functional
# In short: as §1
# [15] = Mus musculus, ip, read-out: ED50
Compound,ED50 [1],Decrease [2],Percent reversal of GBL-stimulated DOPA synthesis [3],ED50 [4],"ED50 [5, 15]",ED50 [6],ED50 [5],Dose [7],IC50 [8],IC50 [9],ED50 [10],ED50 [11],Increase [12],ED50 [13],Decrease [14]
CCCN(CCC)C1COc2ccc(O)cc2C1 (stereo not given),0.17 mg/kg,100%,100%,13.4 mg/kg,11.3 mg/kg,0.04 mg/kg,–,–,–,–,–,–,–,–,–
CCCN1CCO[C@@H]2c3cc(O)ccc3OC[C@H]21,0.03 mg/kg,100%,88.4%,–,–,0.03 mg/kg,5.4 mg/kg,100%,409 nM,123 nM,5.8 mg/kg,6.25 mg/kg,–,–,–
CCCN1CCO[C@H]2c3cc(O)ccc3OC[C@@H]21,–,9%,0%,–,> 30 mg/kg,–,–,–,> 100000 nM,–,–,–,–,–,–
CCCN1CCO[C@@H]2c3cc(O)ccc3OC[C@H]21 (racemic),–,99%,61.8%,–,–,–,11 mg/kg,–,900 nM,–,–,–,–,–,–
CN1CCc2cccc3c2[C@H]1Cc1ccc(O)c(O)c1-3 [APOMORPHINE],0.021 mg/kg,–,–,–,0.3 mg/kg,0.06 mg/kg,–,–,–,–,–,–,100%,0.096 mg/kg,100%
